Measured values published in ChEMBL document CHEMBL3098071, “Synthesis and evaluation of novel azoles as potent antifungal agents” (2014).
Converted amounts (≈) assume the structure as drawn.

Key:
Format in all cases: functional
Nannizzia gypsea = assay: Antimicrobial activity against Microsporum gypseum by broth microdilution method
Trichophyton rubrum = assay: Antimicrobial activity against Trichophyton rubrum by broth microdilution method
Cryptococcus neoformans = assay: Antimicrobial activity against Cryptococcus neoformans after 72 hrs by broth microdilution method
How it was run: (§1)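 Broth microdilution in 96-well plates following NCCLS methods. Compounds were dissolved in DMSO, serially diluted in growth medium, inoculated and incubated at 35°C. MIC read at 24 h for Candida albicans and at 72 h for Cryptococcus neoformans. MIC80 is the first well with about 80% less growth than the drug-free well. Values are means of three replicate tests.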

Candida albicans [1] = assay: Antimicrobial activity against Candida albicans Y0109 after 24 hrs by broth microdilution method; conditions: Y0109, 24 h; how it was run: as §1
Aspergillus fumigatus = assay: Antimicrobial activity against Aspergillus fumigatus by broth microdilution method
Candida albicans [2] = assay: Antimicrobial activity against Candida albicans SC5314 after 24 hrs by broth microdilution method; conditions: SC5314, 24 h; how it was run: as §1
Nakaseomyces glabratus [3] = assay: Antimicrobial activity against Candida glabrata by broth microdilution method
Candida parapsilosis = assay: Antimicrobial activity against Candida parapsilosis by broth microdilution method; conditions: Lodderomyces parapsilosis
Candida albicans [4] = assay: Ratio of voriconazole MIC80 to compound MIC80 for Candida albicans SC5314
Candida albicans [5] = assay: Ratio of itraconazole MIC80 to compound MIC80 for Candida albicans SC5314
Nakaseomyces glabratus [6] = assay: Ratio of itraconazole MIC80 to compound MIC80 for Candida glabrata
Nakaseomyces glabratus [7] = assay: Ratio of ketoconazole MIC80 to compound MIC80 for Candida glabrata
Nakaseomyces glabratus [8] = assay: Ratio of voriconazole MIC80 to compound MIC80 for Candida glabrata
Nakaseomyces glabratus [9] = assay: Ratio of fluconazole MIC80 to compound MIC80 for Candida glabrata

| MIC80 (Nannizzia gypsea) [µg/mL] | MIC80 (Trichophyton rubrum) [µg/mL] | MIC80 (Cryptococcus neoformans) [µg/mL] | MIC80 (Candida albicans [1]) [µg/mL] | MIC80 (Aspergillus fumigatus) [µg/mL] | MIC80 (Candida albicans [2]) [µg/mL] | MIC80 (Nakaseomyces glabratus [3]) [µg/mL] | MIC80 (Candida parapsilosis) [µg/mL] | SMILES | Ratio (Candida albicans [4]) | Ratio (Candida albicans [5]) | Ratio (Nakaseomyces glabratus [6]) | Ratio (Nakaseomyces glabratus [7]) | Ratio (Nakaseomyces glabratus [8]) | Ratio (Nakaseomyces glabratus [9]) |
| --- | --- | --- | --- | --- | --- | --- | --- | --- | --- | --- | --- | --- | --- | --- |
| 0.25 (≈ 0.437 µM) | 0.0625 (≈ 0.109 µM) | 0.25 (≈ 0.437 µM) | 0.25 (≈ 0.437 µM) | > 64 | 0.25 (≈ 0.437 µM) | 0.25 (≈ 0.437 µM) | 0.25 (≈ 0.437 µM) | COc1cccc(-c2nnc(SCCCN3CCN(CC(O)(Cn4cncn4)c4ccc(F)cc4F)CC3)o2)c1 (stereo not given) | – | – | – | – | – | – |
| 16 (≈ 49.5 µM) | 1 (≈ 3.09 µM) | 4 (≈ 12.4 µM) | 1 (≈ 3.09 µM) | > 64 | 0.5 (≈ 1.55 µM) | 0.25 (≈ 0.773 µM) | 2 (≈ 6.19 µM) | OC(CN1CCNCC1)(Cn1cncn1)c1ccc(F)cc1F (stereo not given) | – | – | – | – | – | – |
| 1 (≈ 1.8 µM) | 1 (≈ 1.8 µM) | 1 (≈ 1.8 µM) | 0.125 (≈ 0.225 µM) | > 64 | 0.25 (≈ 0.45 µM) | 0.25 (≈ 0.45 µM) | 0.025 (≈ 0.045 µM) | Cc1ccc(-c2nnc(SCCCN3CCN(CC(O)(Cn4cncn4)c4ccc(F)cc4F)CC3)o2)cc1 (stereo not given) | – | – | – | – | – | – |
| 0.25 (≈ 0.437 µM) | 0.25 (≈ 0.437 µM) | 0.25 (≈ 0.437 µM) | 0.25 (≈ 0.437 µM) | > 64 | 0.25 (≈ 0.437 µM) | 0.25 (≈ 0.437 µM) | 0.25 (≈ 0.437 µM) | COc1ccc(-c2nnc(SCCCN3CCN(CC(O)(Cn4cncn4)c4ccc(F)cc4F)CC3)o2)cc1 (stereo not given) | – | – | – | – | – | – |
| 4 (≈ 7.15 µM) | 0.0625 (≈ 0.112 µM) | 0.25 (≈ 0.447 µM) | 0.25 (≈ 0.447 µM) | > 64 | 0.0156 (≈ 0.0279 µM) | 0.25 (≈ 0.447 µM) | 0.25 (≈ 0.447 µM) | OC(CN1CCN(CCCSc2nnc(-c3ccc(F)cc3)o2)CC1)(Cn1cncn1)c1ccc(F)cc1F (stereo not given) | – | – | – | – | – | – |
| 4 (≈ 6.94 µM) | 0.25 (≈ 0.434 µM) | 0.25 (≈ 0.434 µM) | 0.0039 (≈ 0.00677 µM) | > 64 | 0.0039 (≈ 0.00677 µM) | 0.25 (≈ 0.434 µM) | 0.25 (≈ 0.434 µM) | OC(CN1CCN(CCCSc2nnc(-c3ccccc3Cl)o2)CC1)(Cn1cncn1)c1ccc(F)cc1F (stereo not given) | 16 | 64 | – | – | – | – |
| 1 (≈ 1.85 µM) | 0.25 (≈ 0.462 µM) | 0.0625 (≈ 0.115 µM) | 0.0156 (≈ 0.0288 µM) | > 64 | 0.0156 (≈ 0.0288 µM) | 0.0625 (≈ 0.115 µM) | 0.0625 (≈ 0.115 µM) | OC(CN1CCN(CCCSc2nnc(-c3ccccc3)o2)CC1)(Cn1cncn1)c1ccc(F)cc1F (stereo not given) | – | – | – | – | – | – |
| 1 (≈ 1.61 µM) | 0.25 (≈ 0.403 µM) | 0.25 (≈ 0.403 µM) | 0.0625 (≈ 0.101 µM) | > 64 | 0.0625 (≈ 0.101 µM) | 0.0039 (≈ 0.00629 µM) | 0.25 (≈ 0.403 µM) | OC(CN1CCN(CCCSc2nnc(-c3cccc(Br)c3)o2)CC1)(Cn1cncn1)c1ccc(F)cc1F (stereo not given) | – | – | 32 | 2051 | 16 | 256 |
| 1 (≈ 1.76 µM) | 0.25 (≈ 0.441 µM) | 0.25 (≈ 0.441 µM) | 0.125 (≈ 0.221 µM) | > 64 | 0.125 (≈ 0.221 µM) | 0.25 (≈ 0.441 µM) | 0.25 (≈ 0.441 µM) | N#Cc1cccc(-c2nnc(SCCCN3CCN(CC(O)(Cn4cncn4)c4ccc(F)cc4F)CC3)o2)c1 (stereo not given) | – | – | – | – | – | – |
| 0.25 (≈ 0.426 µM) | 0.25 (≈ 0.426 µM) | 0.125 (≈ 0.213 µM) | 0.25 (≈ 0.426 µM) | > 64 | 0.125 (≈ 0.213 µM) | 0.25 (≈ 0.426 µM) | 0.125 (≈ 0.213 µM) | O=[N+]([O-])c1ccccc1-c1nnc(SCCCN2CCN(CC(O)(Cn3cncn3)c3ccc(F)cc3F)CC2)o1 (stereo not given) | – | – | – | – | – | – |
| 1 (≈ 1.42 µM) | 0.5 (≈ 0.709 µM) | 0.125 (≈ 0.177 µM) | 0.25 (≈ 0.354 µM) | 1 (≈ 1.42 µM) | 0.25 (≈ 0.354 µM) | 0.125 (≈ 0.177 µM) | 0.125 (≈ 0.177 µM) | CCC(C)n1ncn(-c2ccc(N3CCN(c4ccc(OCC5COC(Cn6cncn6)(c6ccc(Cl)cc6Cl)O5)cc4)CC3)cc2)c1=O (stereo not given) [ITRACONAZOLE] | – | – | – | – | – | – |
| 1 (≈ 1.7 µM) | 1 (≈ 1.7 µM) | 0.25 (≈ 0.426 µM) | 0.125 (≈ 0.213 µM) | > 64 | 0.25 (≈ 0.426 µM) | 0.125 (≈ 0.213 µM) | 0.125 (≈ 0.213 µM) | O=[N+]([O-])c1ccc(-c2nnc(SCCCN3CCN(CC(O)(Cn4cncn4)c4ccc(F)cc4F)CC3)o2)cc1 (stereo not given) | – | – | – | – | – | – |

| SMILES | MIC80 (Nannizzia gypsea) [µg/mL] | MIC80 (Trichophyton rubrum) [µg/mL] | MIC80 (Cryptococcus neoformans) [µg/mL] | MIC80 (Candida albicans [1]) [µg/mL] | MIC80 (Aspergillus fumigatus) [µg/mL] | MIC80 (Candida albicans [2]) [µg/mL] | MIC80 (Nakaseomyces glabratus [3]) [µg/mL] | MIC80 (Candida parapsilosis) [µg/mL] | Ratio (Candida albicans [4]) | Ratio (Candida albicans [5]) | Ratio (Nakaseomyces glabratus [6]) | Ratio (Nakaseomyces glabratus [7]) | Ratio (Nakaseomyces glabratus [8]) | Ratio (Nakaseomyces glabratus [9]) |
| --- | --- | --- | --- | --- | --- | --- | --- | --- | --- | --- | --- | --- | --- | --- |
| CC(=O)N1CCN(c2ccc(OCC3COC(Cn4ccnc4)(c4ccc(Cl)cc4Cl)O3)cc2)CC1 (stereo not given) [KETOCONAZOLE] | 2 (≈ 3.76 µM) | 8 (≈ 15.1 µM) | 4 (≈ 7.53 µM) | 8 (≈ 15.1 µM) | 2 (≈ 3.76 µM) | 4 (≈ 7.53 µM) | 8 (≈ 15.1 µM) | 8 (≈ 15.1 µM) | – | – | – | – | – | – |
